Rows were chosen to be rich in hits. Some 0.61% of all compounds tested hit in one or more screens of this group.
F508del corr: correctors of CFTR F508del function in bronchial epithelial cells. CFBE cells, YFP halide quenching; stimulated with forskolin plus potentiator P3; % fluorescence drop versus neutral controls. activity (quench increase), % at 7.58 µM. AID 720511. 350,000 compounds, 0.36% hits;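 active = mean added fluorescence quench of at least 8% versus neutral control, with both replicates also reaching 8%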;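 note: cells transiently co-express mutant CFTR-F508del with the halide-sensitive YFP; corrector assay measuring rescue of mutant channel to the surface after 24 h compound exposure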
E-selectin induc: induces E-selectin expression in human endothelial cells; HUVEC E-selectin immunofluorescence imaging; normalized: neutral wells 0, TNF-alpha wells 100; 260,000 compounds, 0.37% hits; activation, % at 7.58 µM; P16581;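 active = mean E-selectin-positive cell signal at least 10% of the positive control, reached in at least 60% of replicates, without over 20% cell loss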
Target sequence (P16581 whole entry, looked up): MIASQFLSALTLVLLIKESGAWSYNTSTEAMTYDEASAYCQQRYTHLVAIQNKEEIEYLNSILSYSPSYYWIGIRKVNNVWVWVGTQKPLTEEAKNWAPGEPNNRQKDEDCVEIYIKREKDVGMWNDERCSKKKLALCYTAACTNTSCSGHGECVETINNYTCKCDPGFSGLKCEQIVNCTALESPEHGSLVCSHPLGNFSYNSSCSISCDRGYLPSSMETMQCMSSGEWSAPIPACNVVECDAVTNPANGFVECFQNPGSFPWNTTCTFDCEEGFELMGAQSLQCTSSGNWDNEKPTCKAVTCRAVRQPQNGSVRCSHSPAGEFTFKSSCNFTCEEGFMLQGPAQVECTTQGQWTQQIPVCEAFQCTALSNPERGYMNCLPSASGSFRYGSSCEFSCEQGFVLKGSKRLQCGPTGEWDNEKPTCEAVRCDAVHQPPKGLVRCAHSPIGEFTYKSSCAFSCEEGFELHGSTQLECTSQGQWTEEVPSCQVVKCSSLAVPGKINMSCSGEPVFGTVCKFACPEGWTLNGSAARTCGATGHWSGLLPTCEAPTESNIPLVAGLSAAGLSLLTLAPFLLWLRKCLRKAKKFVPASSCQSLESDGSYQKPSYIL
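Assay system: HUVEC, human umbilical vein endothelial cells / Amount: 3,000 HUVEC/well / Controls: TNF-alpha positive control, DMSO neutral control / Compound dosing: single concentration / Medium: EGM-2 over gelatin coat / Evaluation: percent E-selectin-positive cells / Signal: immunofluorescence imaging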
Xi reactivation: activators of X-chromosome reactivation in mouse fibroblasts | activation, % at 7.58 µM | 360,000 compounds, 0.055% hits | AID 743238 | XiGFP mouse fibroblasts, % GFP-positive cells imaging, 3 d; cells co-treated with 5-aza-dC sensitizer; scaled so ellipticine positive control = 100%;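 active = mean normalized replicate activation at least 10% and every replicate at or above 10%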;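 note: 0% = median of on-plate neutral control wells and 100% = ellipticine 6 µM median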
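Schedule: 3 d treatment, 15 min room-temperature fixation; system: 68-5-11 XiGFP fibroblast line; buffer or medium: DMEM plus 5-aza-dC sensitizer; control set: ellipticine 6 µM positive control; compound: one concentration, pinned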
An asterisk follows results filed as active.

Screening CC(C)NC(=O)N(C)C[C@@H]1Oc2c(NC(=O)c3ccc(-c4nccs4)cc3)cccc2C(=O)N([C@H](C)CO)C[C@H]1C returned F508del corr 1.6, E-selectin induc 90.7* and Xi reactivation 0.0.
Screening O=C1c2ccccc2C(=O)c2c1cccc2N(CCO)CCO returned F508del corr 13.0* and Xi reactivation 0.2.
`O=C(C[C@@H]1C[C@@H]2c3cc(NC(=O)c4ccc5c(c4)OCO5)ccc3O[C@@H]2[C@@H](CO)O1)NCc1ccc(Oc2ccccc2)cc1` gave F508del corr 2.2, E-selectin induc -0.2 and Xi reactivation 0.8.
For C[C@@H]1CN([C@@H](C)CO)S(=O)(=O)c2ccc(C#Cc3ccc(F)cc3)cc2O[C@@H]1CN(C)C(=O)NC1CCCCC1 the results were F508del corr 5.9, E-selectin induc 0.4 and Xi reactivation -0.5.
C[C@@H]1CN([C@@H](C)CO)C(=O)Cc2cc(NC(=O)Cn3cnnn3)ccc2O[C@@H]1CN(C)C(=O)Nc1ccc(F)cc1 was read as F508del corr 0.4, E-selectin induc -3.1 and Xi reactivation 0.2.
Screening CN1/C(=C\C=C2/C(=O)Oc3ccccc3C2=O)C(C)(C)c2ccccc21 returned F508del corr 3.5, E-selectin induc 4.8 and Xi reactivation 2.0.
Screening C=CCNC(=S)NC(=O)c1oc2ccccc2c1C returned F508del corr 2.9, E-selectin induc 48.8* and Xi reactivation 0.0.
For CCCCNc1c([N+](=O)[O-])c(=O)n(C)c2ccccc12 the results were F508del corr -1.6, E-selectin induc 47.6* and Xi reactivation 0.2.
Screening C[C@@H](NC(=O)N(C)C[C@@H]1OCc2ccccc2-c2ccccc2C(=O)N([C@@H](C)CO)C[C@@H]1C)c1ccccc1 returned F508del corr -1.4, E-selectin induc -2.6 and Xi reactivation -0.6.
Screening CO[C@H]1CN(C)C(=O)c2ccc(NC(C)=O)cc2OC[C@H](C)N(Cc2nccs2)C[C@@H]1C returned F508del corr 5.2, E-selectin induc 0.1 and Xi reactivation 0.0.
For Nc1nc(Cl)nc2c1ncn2C1CC(O)C(CO)O1 (centres undefined) the results were F508del corr 14.1*, E-selectin induc 2.5 and Xi reactivation 0.3.
`CO[C@@H]1CN(C)C(=O)c2ccc(NC(=O)c3cnccn3)cc2OC[C@@H](C)N(C)C[C@@H]1C` gave F508del corr -0.4, E-selectin induc 0.0 and Xi reactivation -0.2.
`COc1ccc(-c2nc(NCCCN(C)C)c3ccccc3n2)cc1` gave F508del corr 4.5 and Xi reactivation -0.1.
For OC(COC(c1ccccc1)c1ccccc1)CN1CCOCC1 (centres undefined) the results were E-selectin induc 71.6* and Xi reactivation 0.0.
`CN(C)C(=O)C[C@H]1CC[C@H]2[C@@H](COC[C@@H](O)CN2C(=O)C2CCCC2)O1` gave F508del corr 4.2, E-selectin induc 0.2 and Xi reactivation -0.1.
For COc1ccc(NC(=O)N(C)C[C@H]2Oc3ccc(NC(=O)Cc4cn(C)c5ccccc45)cc3C(=O)N([C@@H](C)CO)C[C@H]2C)cc1 the results were F508del corr -0.1, E-selectin induc 0.5 and Xi reactivation -1.1.
Screening N#C/C(=C\c1ccc([N+](=O)[O-])o1)c1nc2ccccc2[nH]1 returned Xi reactivation 62.3*.
N#C[C@H]1[C@H](c2ccc(-c3cccc(F)c3)cc2)[C@@H](CO)N1C(=O)CN1CCOCC1 was read as F508del corr -0.8, E-selectin induc -0.3 and Xi reactivation -0.1.
For CN1CCN(C(=O)C[C@H]2C=C[C@@H](NC(=O)Cc3ccccn3)[C@H](CO)O2)CC1 the results were F508del corr -0.7, E-selectin induc -0.1 and Xi reactivation 0.0.
For NC(=O)NCC#Cc1ccc2c(c1)[C@]1(C(=O)N2)[C@H](c2ccccc2OCCO)N2[C@H](c3ccccc3)[C@H](c3ccccc3)OC(=O)[C@H]2[C@@H]1C(=O)N1CCN(c2ncccn2)CC1 the results were F508del corr -0.5.
O=C(C[C@@H]1CC[C@H]2[C@@H](COC[C@@H](O)CN2Cc2ccc3c(c2)OCO3)O1)N1CCOCC1 was read as F508del corr -1.0, E-selectin induc -0.1 and Xi reactivation 0.1.
COc1cc2c3nnc(-c4ccccc4)c-3cn(Cc3ccc(F)cc3)c2cc1OC was read as F508del corr -3.3 and Xi reactivation 0.0.
Screening O=C(Nc1ccc(F)cc1)c1ccccc1 returned F508del corr -0.6.
For O=C(C[C@H]1C=C[C@H](NC(=O)CC2CC2)[C@@H](CO)O1)NCc1ccc(-c2ccccc2)cc1 the results were F508del corr -2.2, E-selectin induc -0.5 and Xi reactivation 0.0.
Screening O=C(Nc1ccn(CCCNCCN2CCOCC2)c(=O)n1)OCc1ccccc1 returned F508del corr 1.0, E-selectin induc 0.3 and Xi reactivation -0.1.
`C[C@@H]1CCCCO[C@H](CN(C)C(=O)Nc2ccc3c(c2)OCO3)[C@H](C)CN([C@@H](C)CO)C(=O)c2cc(NS(=O)(=O)c3ccc(F)cc3)ccc2O1` gave F508del corr 2.3, E-selectin induc -0.2 and Xi reactivation 0.1.
For O=C1CN(S(=O)(=O)Cc2ccccc2)C[C@H]2[C@@H](c3ccc(C#CCC4CCCC4)cc3)[C@@H](CO)N12 the results were F508del corr -0.1, E-selectin induc -0.6 and Xi reactivation 0.0.
CC(C)Oc1cc(O)c2c(=O)c(-c3ccc(O)cc3)coc2c1 was read as F508del corr 0.1, E-selectin induc 114.5* and Xi reactivation 0.1.
CN(C)CCNc1ccc(CO)c2oc3ccc(O)cc3c(=O)c12 was read as F508del corr 1.9, E-selectin induc 0.5 and Xi reactivation 0.4.
For Cc1ccc(S(=O)(=O)Nc2ccc3c(c2)C(=O)N([C@H](C)CO)C[C@@H](C)[C@@H](CN(C)C(=O)c2ccncc2)OCCCC[C@@H](C)O3)cc1 the results were F508del corr -1.7 and Xi reactivation 0.1.
Screening CC1=Nc2cc(C(=O)NCC3CCCO3)ccc2Sc2ccc(C)cc21 (centres undefined) returned F508del corr 10.5* and Xi reactivation 0.9.
Screening Cc1ccc(S(=O)(=O)Nc2cccc3c2O[C@@H](CN(C)Cc2ccc(C(=O)Nc4ccccc4N)cc2)[C@@H](C)CN([C@@H](C)CO)C3=O)cc1 returned F508del corr 1.0, E-selectin induc 1.3 and Xi reactivation -0.2.
`Cc1ccnc2c1ccc1cccnc12` gave F508del corr 9.4* and Xi reactivation 0.0.
For C[C@H](CO)N1C[C@H](C)[C@H](CN(C)Cc2ccc(Oc3ccccc3)cc2)Oc2c(NC(=O)c3ccc(-c4nccs4)cc3)cccc2C1=O the results were F508del corr 0.3, E-selectin induc -0.6 and Xi reactivation -1.0.
For C[C@H](CO)N1C[C@H](C)[C@H](CN(C)C(=O)Nc2ccc(F)cc2)Oc2ccc(NC(=O)CCCCCC(=O)Nc3ccccc3N)cc2C1=O the results were F508del corr -1.2, E-selectin induc -14.8 and Xi reactivation 0.1.
For CC1(N2CCCCC2)C(=O)c2ccccc2C1=O the results were F508del corr 1.5 and Xi reactivation 0.0.
Oc1cc2c(cc1O)C(c1ccccc1)CNCC2 (centres undefined) was read as F508del corr 9.5*, E-selectin induc -0.2 and Xi reactivation -0.1.

High-throughput results: PubChem BioAssay, Broad Institute
